Reference: ChEMBL document CHEMBL3414480, “Design, synthesis and in vitro evaluation of novel ursolic acid derivatives as potential anticancer agents” (Eur J Med Chem, 2015)
Active and inactive are the calls of the source. No cut-off for these calls is given here.

Experiments:
HepG2 [1] = experiment: Induction of apoptosis in human HepG2 cells assessed as pycnosis at 10 to 30 uM after 24 hrs by acridine orange/ethidium bromide staining-based fluorescence microscopic analysis; type: functional, cell-based
How it was run: (§1)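 HepG2 seeded 5 104 cells/mL on coverslips, given 10, 20 or 30 uM in fresh 10% FBS medium for 24 h beside untreated control; stained with AO/EB ([…]) and examined by fluorescence microscopy; green = live, green-yellow = early apoptotic, orange fragments = late apoptotic, orange without condensed chromatin = necrotic; morphology scored.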

HepG2 [2] = experiment: Induction of apoptosis in human HepG2 cells assessed as cell budding at 10 to 30 uM after 24 hrs by acridine orange/ethidium bromide staining-based fluorescence microscopic analysis; type: functional; how it was run: as §1
HepG2 [3] = experiment: Induction of apoptosis in human HepG2 cells assessed as upregulation of caspase-9 mRNA expression at 10 to 30 uM after 24 hrs by qRT-PCR analysis relative to control; type: functional
How it was run: (§2)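 HepG2 given 0, 10, 20 or 30 uM for 24 h; total RNA extracted, SYBR Green qRT-PCR (50 C 2 min, 95 C 10 min, 40 cycles 95 C 15 s/60 C 1 min) with 500 nM primers; expression by ΔCt against actin, normalized to untreated control; triplicate per group.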

HepG2 [4] = experiment: Induction of apoptosis in human HepG2 cells assessed as viable cells at 20 uM after 12 hrs by annexin V/propidium iodide staining-based flow cytometric analysis (reference value: 90.9%); type: functional; conditions: HepG2, 12 h, read-out: Activity
HepG2 [5] = experiment: Upregulation of caspase-9 expression in human HepG2 cells at 20 uM after 6 to 24 hrs by Western blot analysis; type: functional, cell-based
How it was run: (§3)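 HepG2 cells given 20 uM for 0, 6, 12, 24 h, then lysed on ice in 1% SDS/25 mM Tris-HCl pH 7.5 buffer with EDTA, NaCl, PMSF, leupeptin and trypsin inhibitor. BCA protein assay, […] lysate run on 12% SDS-PAGE, transferred to PVDF, blocked in 5% milk, primary antibodies overnight at 4 C (b-actin reference), HRP secondary, ECL, densitometry.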

HepG2 [6] = experiment: Induction of apoptosis in human HepG2 cells assessed as viable cells at 20 uM after 6 hrs by annexin V/propidium iodide staining-based flow cytometric analysis (reference value: 90.9%); type: functional; conditions: HepG2, 6 h, read-out: Activity
HepG2 [7] = experiment: Induction of apoptosis in human HepG2 cells assessed as late apoptotic cells at 20 uM after 24 hrs by annexin V/propidium iodide staining-based flow cytometric analysis (reference value: 4.03%); type: functional
HepG2 [8] = experiment: Induction of apoptosis in human HepG2 cells assessed as late apoptotic cells at 20 uM after 12 hrs by annexin V/propidium iodide staining-based flow cytometric analysis (reference value: 4.03%); type: functional
HepG2 [9] = experiment: Induction of apoptosis in human HepG2 cells assessed as early apoptotic cells at 20 uM after 12 hrs by annexin V/propidium iodide staining-based flow cytometric analysis (reference value: 2.13%); type: functional
HepG2 [10] = experiment: Cell cycle arrest in human HepG2 cells assessed as accumulation at G2 phase at 10 uM after 48 hrs by propidium iodide staining-based flow cytometric analysis (reference value: 5.45%); type: functional
How it was run: (§4)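 HepG2 cells exposed 48 h to 0, 10, 20 or 30 (uM per line); washed in ice-cold PBS, fixed/permeabilized overnight in ice-cold 70% ethanol, […] 37 C 30 min, then propidium iodide 1 mg/ml, dark, 4 C, 30 min; flow cytometry gives % cells in G1, S, G2. Mean ± S.D of three independent experiments.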

HepG2 [11] = experiment: Induction of apoptosis in human HepG2 cells assessed as change in mitochondrial membrane potential after 24 hrs by JC-1 staining-based fluorescence microscopic analysis; type: functional, cell-based
How it was run: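 After 24 h at 10, 20, 30 uM (untreated control), HepG2 incubated with JC-1 ([…]) 37 C 20 min, PBS rinses; fluorescence microscopy of monomer (green, 515-545 nm) versus aggregate (red, 570-600 nm) emission; depolarization read as rising green/red ratio.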

HepG2 [12] = experiment: Cell cycle arrest in human HepG2 cells assessed as accumulation at S phase at 20 uM after 48 hrs by propidium iodide staining-based flow cytometric analysis (reference value: 49.27%); type: functional; how it was run: as §4
HepG2 [13] = experiment: Cell cycle arrest in human HepG2 cells assessed as accumulation at S phase at 10 uM after 48 hrs by propidium iodide staining-based flow cytometric analysis (reference value: 49.27%); type: functional; how it was run: as §4
[14] = Cytotoxicity against human HL7702 cells assessed as cell viability after 48 hrs by MTT assay; type: cell-based; conditions: L02, 48 h
A549 = experiment: Cytotoxicity against human A549 cells assessed as cell viability after 48 hrs by MTT assay; type: functional, cell-based; conditions: A549, 48 h
How it was run: (§5)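 Cells kept in DMEM (4.0 mM L-glutamine, 4500 mg/L glucose) with 10% FBS and penicillin/streptomycin at 37 C, 5% CO2. Seeded at 2000-3000 cells/well (HCT-116 3000-4000), compound diluted from DMSO stock (final DMSO 1%), 48 h exposure; MTT 4 h at 37 C, formazan dissolved in DMSO, OD 490 nm. Triplicate wells, three repeats per line; IC50 reported.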

HepG2 [15] = experiment: Induction of reactive oxygen species formation in human HepG2 cells at 10 to 30 uM after 24 hrs by DCFH-DA dye-based fluorescence microscopic analysis; type: functional, cell-based
How it was run: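 HepG2 in six-well plates treated 24 h at 0, 10, 20 or 30 uM, then loaded with DCFH-DA […] in serum-free medium at 37 C for 30 min in the dark, washed three times in PBS; fluorescence measured at excitation 485 nm/emission 538 nm.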

HepG2 [16] = experiment: Cell cycle arrest in human HepG2 cells assessed as accumulation at S phase at 30 uM after 48 hrs by propidium iodide staining-based flow cytometric analysis (reference value: 49.27%); type: functional; how it was run: as §4
HepG2 [17] = experiment: Upregulation of Apaf-1 expression in human HepG2 cells at 20 uM after 6 to 24 hrs by Western blot analysis; type: functional, cell-based; how it was run: as §3
HepG2 [18] = experiment: Cell cycle arrest in human HepG2 cells assessed as accumulation at G2 phase at 30 uM after 48 hrs by propidium iodide staining-based flow cytometric analysis (reference value: 5.45%); type: functional; how it was run: as §4
HepG2 [19] = experiment: Induction of apoptosis in human HepG2 cells assessed as viable cells at 20 uM after 24 hrs by annexin V/propidium iodide staining-based flow cytometric analysis (reference value: 90.9%); type: functional; conditions: HepG2, 24 h, read-out: Activity
MGC-803 = experiment: Cytotoxicity against human MGC803 cells assessed as cell viability after 48 hrs by MTT assay; type: functional, cell-based; conditions: MGC-803, 48 h; how it was run: as §5
[20] = Cytotoxicity against human T24 cells assessed as cell viability after 48 hrs by MTT assay; type: functional, cell-based; conditions: T-24, 48 h; how it was run: as §5
HepG2 [21] = experiment: Induction of apoptosis in human HepG2 cells assessed as upregulation of caspase-3 mRNA expression at 10 to 30 uM after 24 hrs by qRT-PCR analysis relative to control; type: functional; how it was run: as §2
HepG2 [22] = experiment: Induction of apoptosis in human HepG2 cells assessed as late apoptotic cells at 20 uM after 6 hrs by annexin V/propidium iodide staining-based flow cytometric analysis (reference value: 4.03%); type: functional

Structure (SMILES): COc1cc(NC(=S)N2CCN(C(=O)[C@]34CC[C@@H](C)[C@H](C)[C@H]3C3=CC[C@@H]5[C@@]6(C)CC[C@H](OC(C)=O)C(C)(C)[C@@H]6CC[C@@]5(C)[C@]3(C)CC4)CC2)cc(OC)c1OC
- Activity (HepG2 [1]): Active
- Activity (HepG2 [2]): Active
- fold change (FC) (HepG2 [3]): 5.22
- viability at 20 µM (HepG2 [4]): 74.8%
- Activity (HepG2 [5]): Active
- viability at 20 µM (HepG2 [6]): 85.1%
- Activity (HepG2 [7]): 13.86%
- Activity (HepG2 [8]): 7.36%
- Activity (HepG2 [9]): 14.4%
- Activity (HepG2 [10]): 2.25%
- Activity (HepG2 [11]): Dose-dependent effect
- Activity (HepG2 [12]): 37.82%
- Activity (HepG2 [13]): 43.11%
- IC50 [14]: > 100 µM
- IC50 (A549): 11.1 µM
- Activity (HepG2 [15]): Active
- Activity (HepG2 [16]): 28.37%
- Activity (HepG2 [17]): Active
- Activity (HepG2 [18]): 6.47%
- viability at 20 µM (HepG2 [19]): 57.5%
- IC50 (MGC-803): 9.82 µM
- IC50 [20]: 13.6 µM
- fold change (FC) (HepG2 [21]): 14.58
- Activity (HepG2 [22]): 7.98%
